High-throughput results from PubChem BioAssay.
In the library only some 3.3% were active in any assay of this set; here they are far more common.
PMI act: phosphomannose isomerase (human) activation; actives 0.005% (n = 190,000); purified human PMI, coupled resazurin fluorescence, 20 min; active compounds read high; 1 = vehicle control, 0 substrate-free wells; activation factor at 20 µM; P34949; AID 1214;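 active means activation factor of 2 or more at 20 µM, relative to plate controls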
PMI act hi M6P: activators of human phosphomannose isomerase at near-saturating mannose 6-phosphate. actives 0.34% (n = 190,000). P34949. activation factor at 20 µM. coupled PMI enzyme assay, resazurin fluorescence, 20 min; active compounds read high; 1 = untreated enzyme, 0 = substrate-free blank;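 active means activation factor of 2 or more at 20 µM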
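test system = human PMI in coupled enzyme assay | medium = HEPES-buffered pH 7.4 with magnesium and detergent | also added = 1.0 mM mannose-6-phosphate substrate with 0.22 mM NADP+ | compound = 20 µM single dose | times = 20 min incubation at room temperature | measured by = resorufin fluorescence (Ex 544/Em 590 nm) from resazurin via diaphorase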
ROMK primary: modulates human ROMK potassium channel activity; B-score at 10 µM; Tet-inducible ROMK, thallium flux fluorescence; actives lie on both sides; actives 2% (n = 130,000); AID 1918; P48048;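 active means signal ratio slope over the read window, or its plate-corrected B-score, at least 3 SD from the plate mean, either direction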;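 further: B-score of the F/F0 ratio slope over 7 to 12 s after thallium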
ABCG2 inh: human ABCG2 inhibition, ABCB1 as counter-screen; Q9UNQ0; IgMXP3 cells, JC-1 efflux, flow cytometry; inhibition, % at 6.6 µM; actives 0.1% (n = 190,000); AID 1325;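 active means inhibition above 80%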
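Test system: ABCG2 IgMXP3 and barcoded ABCB1 CCRF-Adr cell mix; Schedule: cells with compound and JC-1, 10 min at 25 °C, rotating, no wash; Technique: flow cytometry of retained JC-1 fluorescence; Measure: % inhibition of efflux relative to nicardipine and DMSO; Controls: nicardipine high and DMSO low controls.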
ABCB1 block: blocks JC-1 efflux by human ABCB1 transporter | P08183 | CCRF-Adr cells, flow cytometry | inhibition, % at 6.6 µM | actives 0.067% (n = 190,000) | AID 1326; in the data active means inhibition above about 40%;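 further: higher value means more JC-1 retained so stronger ABCB1 efflux block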
KCC2 mod: modulates chloride dependent transport by human KCC2 | Q9H2X9 | KCC2 cells, thallium flux FluoZin-2 fluorescence | B-score of Tl+ flux slope (higher = more flux/activation; lower = inhibition) at 10 µM | actives 2.2% (n = 190,000) | AID 1456;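 active means thallium flux slope and its plate-corrected score both differing from the plate sample mean at a set confidence after two filtering rounds, in either direction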;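 further: slope of fluorescence scaled to starting intensity during 10 to 20 s after thallium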
A number is an active result; . = inactive; / = no result given.

SMILES	PMI act	PMI act hi M6P	ROMK primary	ABCG2 inh	ABCB1 block	KCC2 mod
CCOc1ccccc1N1CCN(C(=S)NC(=O)C23CC4CC(CC(C4)C2)C3)CC1	.	.	/	.	.	4.7
Nc1c(Cl)ncnc1NCC(O)CO (centres undefined)	/	/	.	/	/	.
O=C1NC(Nc2nccs2)(C(F)(F)F)C(=O)N1CCc1ccccc1 (centres undefined)	.	.	.	.	.	-2.6
O=C(CSCc1ccccc1)N=Nc1c(O)[nH]c2ccccc12	.	.	.	.	.	8.6
CCOC(=O)C1CCN(C(=S)Nc2cccc(C)c2C)CC1	.	.	.	.	.	.
Cc1ccccc1N=C1NC(=O)CS1	.	.	/	.	.	.
CC(C)c1ccc(S(=O)(=O)c2ccc(NN)cc2)cc1	.	2.2	.	.	.	.
O=C(CN1C(=O)CSc2cc(S(=O)(=O)N3CCCCCC3)ccc21)NCCc1ccccc1	.	.	-5.51	.	.	-7.81
C/C(=N\Nc1cccc(C(=O)O)c1)c1ccc(Cl)s1	.	2.6	.	.	.	.
COc1ccc(Br)cc1/C=N/Nc1cccc(C(=O)O)c1	.	.	/	.	.	.
Cc1cc(C)cc(C(=O)/C=C2\NC(=O)CS2)c1	.	.	/	.	.	6.4
CC1(CC(=O)Nc2ccccc2)NC(=S)N(c2ccccc2)N1 (centres undefined)	.	.	.	.	.	.
COC(=O)c1c(-c2cccs2)csc1NC(=O)c1cccnc1	.	.	/	.	.	/
Cc1cccc(NC(=S)N/C(=N/S(=O)(=O)c2ccccc2)c2ccccc2)c1	.	.	.	.	.	3.5
CCOc1ccc(C2CC(=O)N(Nc3ccc([N+](=O)[O-])cc3[N+](=O)[O-])C2=O)cc1 (centres undefined)	/	/	/	/	/	.
Cc1ccc(C(C)C)c(OCC(O)CN2CCN(CCO)CC2)c1 (centres undefined)	.	.	/	.	.	.
O=C(Nc1ncc2c(n1)-c1ccccc1CC2)c1ccc(Cl)cc1	.	.	/	.	.	.
Cc1ccc(NC(=S)N(Cc2cccs2)Cc2cc3cccc(C)c3[nH]c2=O)cc1	.	.	.	.	.	.
O=C(Nc1nnc(-c2ccc3c(c2)CCCC3)o1)c1ccccc1	.	.	/	.	.	78.7
COCCN1C(=O)/C(=C/c2ccc(N3CCCC3)cc2C)SC1=S	.	.	/	90.6	66.6	-5.4
CCc1ccc2c(CN3CCc4cc(OC)c(OC)cc4C3)cc(=O)oc2c1	.	2.2	.	.	.	.
COc1cc2c(cc1OC)CN(Cc1cc(=O)oc3cc(C)c(Cl)cc13)CC2	.	2.3	.	.	.	.
CCCCCC1(C)NC(=S)N(c2ccccc2)N1 (centres undefined)	2	3.1	.	.	.	.
CC(C)Cn1c(=O)c(C2=NS(=O)(=O)c3ccccc3N2)c(O)c2ccccc21	/	/	/	/	/	8.8
CO/N=C/NC(=O)C1=NOC(CNc2ncc(C(F)(F)F)cc2Cl)C1 (centres undefined)	.	.	.	.	.	.
SMILES	PMI act	PMI act hi M6P	ROMK primary	ABCG2 inh	ABCB1 block	KCC2 mod
Oc1[nH]c2ccccc2c1N=NC(=S)NCCc1ccccc1	.	.	.	.	.	20
N#CC1=C(c2ccc(-c3ccccc3)cc2)COC1=O	.	2.4	.	.	.	.
Cc1c([N+](=O)[O-])c(C/C=N/O)nn1C	/	/	/	/	/	.
Brc1ccc(NCc2cccc3ccccc23)nc1	.	.	.	.	.	/
CNCC/C=C1/c2ccccc2CSc2ccccc21	.	.	-4.9	.	.	.
COc1ccccc1C(=O)NC(=S)NNC(=O)c1sc2ccccc2c1Cl	.	.	/	.	.	34
CCC(NC(=O)c1ccc(C#CC2(O)CCCCC2)cc1)C(=O)O (centres undefined)	.	.	.	.	.	.
Cc1ccc(C(=O)CC(=O)COc2ccc(Cl)cc2)cc1	.	.	/	.	.	21
C(=C\c1ccco1)/C1=NN(c2ccccc2)C(c2ccco2)C1 (centres undefined)	.	2.2	/	.	.	.
CC(O)CNc1nc(Cl)c(C#N)s1 (centres undefined)	.	.	.	.	.	.
Cc1cc(C2=NNC(=Nc3ccccc3)SC2)c(C)n1C	.	2	.	.	.	.
